KCNQ1 inh – blocks the human KCNQ1 potassium channel | P51787 | CHO-K1 KCNQ1, FluxOR thallium flux fluorescence; stronger effect = higher value | B-score at 10 µM | 310,000 tested, 1.3% active | AID 2642;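 active = compounds whose thallium flux B-score, printed positive for inhibition, exceeds three library SD while starting fluorescence stays within three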;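 also: channel opened by potassium depolarization with thallium stimulus after 20 min compound exposure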
KCNQ1 act – potentiates or activates the human KCNQ1 potassium channel; P51787; CHO-K1 KCNQ1, thallium flux FluxOR fluorescence; stronger effect = higher value; B-score at 10 µM; 310,000 tested, 0.35% active;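 active = fluorescence ratio B-score, a plate-corrected score, at least three library SD, with initial intensity B-score within 5 SD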
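Assay system: stable KCNQ1 CHO-K1 line; medium: assay buffer, equal DMSO in all wells; timing: 90 min dye loading and 20 min compound exposure, both at room temperature; technique: kinetic FluxOR thallium fluorescence, 10-s 1-Hz baseline, 110-s post-stimulus read; read-out basis: B score of baseline-normalized fluorescence ratio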
hERG rescue – compounds protecting human hERG from proarrhythmic drug block; Q12809; CHO-hERG, FluxOR thallium flux, dofetilide IC70 present; activation (rescue from dofetilide block), less the hit threshold, % at 10 µM; 310,000 tested, 0.51% active; AID 1511;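 active = activation above the mean of controls blocked by dofetilide plus 5 SD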;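 also: thallium influx through hERG after potassium depolarization seen as dye fluorescence rise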
KCNK9 block – blocks the human KCNK9 two-pore domain potassium channel; Q9NPC2; HEK293 KCNK9, FluxOR thallium flux fluorescence; stronger effect = lower value; B-score at 10 µM; 310,000 tested, 1.2% active;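 active = ratio B-score over 3 SD below the library mean, with starting fluorescence within 5 SD of its mean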;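 also: negative B-score means less thallium flux so channel inhibition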
KCNK3 inh – human KCNK3 channel inhibition, primary screen | O14649 | CHO-KCNK3 thallium flux, FluxOR fluorescence; stronger effect = lower value | B-score at 10 µM | 340,000 tested, 0.84% active;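 active = B-score under library mean minus 4 SD, starting fluorescence ratio at most library mean plus 5 SD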;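 also: more negative B-score means stronger inhibition of thallium flux through KCNK3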
KCC2 mod – KCC2 (human) Cl- transport modulation; KCC2 cells, thallium flux FluoZin-2 fluorescence; B-score of Tl+ flux slope (higher = more flux/activation; lower = inhibition) at 10 µM; 190,000 tested, 2.2% active;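 active = thallium flux slope and its plate-corrected score both differing from the plate sample mean at a set confidence after two filtering rounds, in either direction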;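 also: slope of fluorescence scaled to starting intensity during 10 to 20 s after thallium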
An asterisk follows results filed as active; i = inactive; . = no result shown; ! = a repeat was not active. Hits are enriched below; roughly 4.1% of the tested compounds scored in any of these assays.

SMILES | KCNQ1 inh | KCNQ1 act | hERG rescue | KCNK9 block | KCNK3 inh | KCC2 mod
COc1ccc(S(=O)(=O)N(C)C)cc1NC(=O)COC(=O)C1CC1 | . | . | . | . | i | .
Cn1c(=O)c2nc3ccccc3nc2n(C)c1=O | i | 10* | -19 | i | i | 0.33
O=C(N=Nc1c(O)[nH]c2ccc([N+](=O)[O-])cc12)c1cc(-c2ccccc2Cl)nc2ccccc12 | i | i | 15* | i | i | 0.7
Cc1ccccc1N(C(=O)c1snc(C(N)=O)c1N)C(C(=O)NC1CCCCC1)c1ccc(O)cc1 (stereo not given) | 6* | i | -9 | i | i | .
CC(C)(C)c1nc(SCC(=O)NCc2ccco2)c2ccccc2n1 | i | i | -5 | i | i | 1.1
CC(=O)c1cccc(NC(=S)NC(=O)c2cccc(C)c2)c1 | i | i | -8 | i | i | 8.4*
CC(=O)c1c(O)c(C)c(O)c2c1OC1=CC(=O)C(C(C)=O)C(=O)[C@@]12C (stereo not given in full) | 7* | i | -18 | i | i | .
COc1ccc2cc(S(=O)(=O)N3CCCC3)ccc2c1 | i | i | -2 | i | i | .
COc1cc(C)cc(OC)c1OCC(=O)Nc1cc(C)on1 | . | . | . | . | i | .
COc1ccc(/C=C2\SC(c3ccc(C)cc3)=NC2=O)cc1OC | i | i | 9.7* | i | i | .
CC(C)Nc1nc(Oc2ccc(Cl)cc2Cl)cc(C(F)(F)F)n1 | 7* | i | -10 | i | i | .
CCN1CCN(c2nnc(-c3ccccc3)c3ccccc23)CC1 | i | i | -3 | i | i | .
COc1cc(/C=C2\S/C(=N/S(=O)(=O)c3ccc(C)cc3)NC2=O)c([N+](=O)[O-])cc1OC | i | i | -33 | i | i | -6.5*
CC1=NOC(=O)/C1=C/c1ccc(-c2ccc(Cl)cc2)o1 | . | . | . | . | i | .
COCCN(C(=S)Nc1cccc(C)c1)C(C)c1cccs1 (stereo not given) | i | i | -3 | i | i | 0.036
CCCCc1c(C)[nH]c(C(=O)OCC)c1C | i | i | 5.3* | i | i | -0.54
COC(=O)c1c(NS(=O)(=O)c2ccc(C)cc2)sc2c1CCC(C)C2 (stereo not given) | . | . | . | . | i | 16*
C=CCC1(CC=C)CCCN1C(=O)c1cc(COc2ccccc2SC)on1 | 7* | i | -12 | i | i | .
CC(C)CNC(=S)NC(=O)c1ccc(Cl)cc1Cl | i | 10* | -10 | i | i | 39*
COc1ccccc1CNC(=O)CN(C)CC(=O)Nc1ccc(F)c(F)c1F | . | . | . | . | i | .
O=C(N/N=C/c1ccc(Cl)cc1Cl)c1ccncc1 | i | i | 2 | i | i | .
COc1ccc(C(CNC(=O)Cc2ccccc2F)N2CCCCC2)cc1 (stereo not given) | i | i | 6.3* | i | i | -0.71
CCN(C(=O)c1ccc(C(C)(C)C)cc1)c1nnc(Cn2nnc3ccccc32)s1 | 7* | i | -21 | i | i | -2.5
Cc1ccc(NC(=O)CN(C)C(=O)CSc2nc3ccccc3c(=O)n2Cc2ccco2)cc1 | i | i | -9 | i | i | 2.5
CCOC(=O)c1cc(-c2ccccc2)sc1NC(=O)C(C)Sc1nnc(C)s1 (stereo not given) | i | i | -9 | -7* | i | 0.039
SMILES | KCNQ1 inh | KCNQ1 act | hERG rescue | KCNK9 block | KCNK3 inh | KCC2 mod
CCOC(=O)c1c(CSc2ccccc2)n(C)c2cc(Br)c(O)c(CN(C)C)c12 | i | i | -20 | -6.7* | i | -0.0063
COc1cccc(CN(C(=O)Cc2c[nH]c3ccccc23)C(C(=O)NC2CCCCC2)c2cccs2)c1 (stereo not given) | 7* | i | -14 | i | i | .
O=C(Nc1ccccc1Sc1ccccc1)c1ccccc1 | i | i | -9 | -7.7* | i | 0.1
CCOc1ccccc1-n1c(SCC(=O)N2CCOCC2)nc2ccccc2c1=O | i | i | -5 | i | i | .
COc1nc(N/N=C/c2ccc(-c3cccc([N+](=O)[O-])c3)o2)nc(N2CCOCC2)n1 | i | i | -7 | i | . | -0.18
CC[C@H](C)[C@H]1CNC(=S)N1CC1CCN(CCCC2CCCC2)CC1 | . | . | . | . | i | .
COC(=O)c1ccc(-n2cc(-c3ccc(OC)cc3)[nH]c2=S)cc1 | . | . | . | . | i | 8.8*
CC(C)CN(C(=O)CSc1nc2ccccc2c(=O)n1C)C1CCS(=O)(=O)C1 (stereo not given) | . | . | . | . | i | .
